Activity calls are given as the source filed them. The rule behind the calls is not given here.
Tests used:
RAW264.7 [1] = assay: Cytotoxicity against LPS-stimulated mouse RAW264.7 cells assessed as cell viability upto 50 ug/mL for 4 hrs by MTT assay in presence of 0.01 to 1 ug/mL LPS measured after 24 hrs; type: cell-based
In short: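 Viability of RAW 264.7 cells measured by MTT colorimetric assay after 24 h incubation with compounds. Compounds were tested up to 50 μg/mL alongside LPS at 0.01, 0.1 or 1 μg/mL, and at 100 μg/mL with 10 μg/mL LPS.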

RAW264.7 [2] = assay: Antiinflammatory activity against LPS-stimulated mouse RAW264.7 cells assessed as inhibition of IL-10 production at 0.5 to 50 ug/ml pretreated for 4 hrs followed by challenge with 1 ug/mL LPS for 48 hrs by ELISA relative to control; type: functional, cell-based
RAW264.7 [3] = assay: Antiinflammatory activity against LPS-stimulated mouse RAW264.7 cells assessed as inhibition of IL-6 production at 0.5 to 50 ug/ml pretreated for 4 hrs followed by challenge with 1 ug/mL LPS for 48 hrs by ELISA relative to control; type: functional, cell-based
RAW264.7 [4] = assay: Antiinflammatory activity against LPS-stimulated mouse RAW264.7 cells assessed as inhibition of IL1-beta production at 0.5 to 50 ug/ml pretreated for 4 hrs followed by challenge with 1 ug/mL LPS for 48 hrs by ELISA relative to control; type: functional, cell-based
RAW264.7 [5] = assay: Antiinflammatory activity against LPS-stimulated mouse RAW264.7 cells assessed as inhibition of TNFalpha production at 0.5 to 50 ug/ml pretreated for 4 hrs followed by challenge with 1 ug/mL LPS for 48 hrs by ELISA relative to control; type: functional, cell-based
HEK293 [6] = assay: Antiinflammatory activity against LPS-stimulated NF-kappaB activated human HEK293 cells at 200 ug/ml pretreated for 4 hrs followed by challenge with LPS for 48 hrs by luciferase assay; type: functional, cell-based
In short: (§1)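 NF-κB reporter 293 cells grown in DMEM with 10% FBS, penicillin 100 U/mL and streptomycin 100 μg/mL. Compounds tested at 12.5, 25, 50, 100 and 200 μg/mL, added 4 h before stimulation with 1 μg/mL LPS for 48 h. Cells then washed twice in PBS (pH 7.4) and lysed in passive lysis buffer, and luciferase activity read.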

HEK293 [7] = assay: Antiinflammatory activity against LPS-stimulated NF-kappaB activated human HEK293 cells at 100 ug/ml pretreated for 4 hrs followed by challenge with LPS for 48 hrs by luciferase assay; type: functional, cell-based; in short: as §1
HEK293 [8] = assay: Antiinflammatory activity against LPS-stimulated NF-kappaB activated human HEK293 cells at 50 ug/ml pretreated for 4 hrs followed by challenge with LPS for 48 hrs by luciferase assay; type: functional, cell-based; in short: as §1
HEK293 [9] = assay: Antiinflammatory activity against LPS-stimulated NF-kappaB activated human HEK293 cells at 25 ug/ml pretreated for 4 hrs followed by challenge with LPS for 48 hrs by luciferase assay; type: functional, cell-based; in short: as §1
HEK293 [10] = assay: Antiinflammatory activity against LPS-stimulated NF-kappaB activated human HEK293 cells at 12.5 ug/ml pretreated for 4 hrs followed by challenge with LPS for 48 hrs by luciferase assay; type: functional, cell-based; in short: as §1
RAW264.7 [11] = assay: Cytotoxicity against LPS-stimulated mouse RAW264.7 cells assessed as decrease in cell viability upto 100 ug/mL for 4 hrs by MTT assay in presence of 10 ug/mL LPS measured after 24 hrs
RAW264.7 [12] = assay: Antiinflammatory activity against LPS-stimulated mouse RAW264.7 cells assessed as inhibition of nitric oxide production at 0.5 to 50 ug/ml pretreated for 4 hrs followed by challenge with 1 ug/mL LPS for 24 hrs by Griess reaction method relative to control

Row | Structure (SMILES) | Activity (RAW264.7 [1]) | inhibition (RAW264.7 [2]) | inhibition (RAW264.7 [3]) | inhibition (RAW264.7 [4]) | inhibition (RAW264.7 [5]) | Activity (HEK293 [6]) | Activity (HEK293 [7]) | Activity (HEK293 [8]) | Activity (HEK293 [9]) | Activity (HEK293 [10]) | Activity (RAW264.7 [11]) | inhibition (RAW264.7 [12])
1 | CC(=O)[C@H](C)CCC1=CC2=CC[C@@H]3[C@@]4(C)C[C@@H](O)[C@H](O)[C@@](C)(CO)[C@@H]4CC[C@@]3(C)[C@]2(C)CC1 | Non-toxic | Active | Active | Active | Active | Active | Active | Active | Active | Active | Toxic | Active
2 | C[C@]12CCC(=O)C=C1CC[C@@H]1[C@@H]2[C@@H](O)C[C@@]2(C)[C@H]1CC[C@]2(O)C(=O)CO |  | Active | Active | Active | Active |  |  |  |  |  |  | Active
3 | C[C@@H]1CC[C@]2(C(=O)O)CC[C@]3(C)C(=CC[C@@H]4[C@@]5(C)C[C@@H](O)[C@H](O)[C@@](C)(CO)[C@@H]5CC[C@]43C)[C@@H]2[C@]1(C)O | Non-toxic | Active | Active | Active | Active | Active | Active | Active | Active | Active | Toxic | Active
4 | CC1(C)CC[C@]2(C(=O)O)CC[C@]3(C)C(=CC[C@@H]4[C@@]5(C)C[C@@H](O)[C@@H](O)[C@@](C)(CO)[C@@H]5CC[C@]43C)[C@@H]2C1 | Non-toxic | Active | Active | Active | Active | Active | Active | Active | Active | Active | Toxic | Active
5 | CC1(C)CC[C@]2(C(=O)O)CC[C@]3(C)C(=C2C1)CC[C@@H]1[C@@]2(C)C[C@@H](O)[C@H](O)C(C)(C)[C@@H]2CC[C@]13C | Non-toxic | Active | Active | Active | Active | Active | Active | Active | Active | Active | Toxic | Active
